Screens: PubChem BioAssay, several laboratories
NR2E3 ag-1: NR2E3 (human) agonism | GST-NR2E3/biotin-RetCOR TR-FRET, 1536-well | inhibition of corepressor binding, % at 4.78 µM | actives 0.12% (n = 320,000);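 active = percent inhibition above the cutoff of mean plus 3 SD of all tested compounds, set per screening campaign, cut at about 20% in these data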
Target sequence (Q9Y5X4 whole entry, looked up): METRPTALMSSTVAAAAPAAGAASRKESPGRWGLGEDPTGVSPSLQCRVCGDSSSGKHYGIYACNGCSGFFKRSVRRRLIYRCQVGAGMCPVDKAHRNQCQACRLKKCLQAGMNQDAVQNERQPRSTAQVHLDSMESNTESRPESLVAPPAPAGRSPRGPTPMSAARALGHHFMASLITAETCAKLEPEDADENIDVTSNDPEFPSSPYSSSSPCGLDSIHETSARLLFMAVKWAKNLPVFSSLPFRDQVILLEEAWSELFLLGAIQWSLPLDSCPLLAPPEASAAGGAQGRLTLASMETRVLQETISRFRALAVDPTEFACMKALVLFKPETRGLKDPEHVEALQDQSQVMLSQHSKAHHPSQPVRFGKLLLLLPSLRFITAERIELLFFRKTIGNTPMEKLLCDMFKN
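System: GST-tagged NR2E3 plus biotinylated RetCOR corepressor; Amount: 1.35 nM GST-tagged NR2E3 final; Dosing: single nominal compound dose of 4.8 µM; Schedule: 5 h incubation at 4 °C; Technique: TR-FRET with europium anti-GST and streptavidin-D2, 340 nm excitation; Controls: biotin wells as high control, 0.6% DMSO wells as low control.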
PG9 Ab binder: binds the HIV-1 gp120 antibody PG9. TR-FRET gp120-PG9 antibody binding. actives 0.43% (n = 360,000). AID 624416. inhibition, % at 6.7 µM; in the data active = inhibition above about 8.5%
Rev-erbA mod: modulates human Rev-erb alpha binding to DNA; Rev-erbα–FITC-DNA binding, fluorescence polarization, 90 min; activity, % at 10 µM; P20393; actives 0.79% (n = 370,000);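 active = activity above about 14%, limit read from the data; passing the limit was not always enough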
GalR3 antag: human GalR3 antagonism | AID 651719 | HEK293 GalR3-CNG cAMP membrane potential fluorescence; galR3 body fused to GalR1 C-terminus | inhibition, % at 3 µM | actives 0.44% (n = 360,000);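 active = inhibition above the screen-wide average plus 3 SD, cut at about 13% in these data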;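 note: forskolin and galanin both at EC90 stimulate the cells; cAMP rise reported by CNG channel membrane potential dye signal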
Target sequence (O60755 1-299 limits assumed): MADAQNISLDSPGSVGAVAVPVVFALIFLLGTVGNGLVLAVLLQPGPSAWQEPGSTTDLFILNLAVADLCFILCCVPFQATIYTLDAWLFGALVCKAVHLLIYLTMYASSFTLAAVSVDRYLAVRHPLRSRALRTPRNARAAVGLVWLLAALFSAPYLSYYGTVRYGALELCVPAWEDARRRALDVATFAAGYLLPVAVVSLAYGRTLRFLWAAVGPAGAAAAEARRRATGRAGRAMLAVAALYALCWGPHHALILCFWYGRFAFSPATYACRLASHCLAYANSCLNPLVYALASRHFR
NR2E3 ag-2: agonists of human NR2E3 nuclear receptor; actives 0.35% (n = 360,000); AID 602229; inhibition of corepressor binding, % at 3.98 µM; CHO-S Gal4-NCOR/VP16-NR2E3 two-hybrid, luciferase;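 active = inhibition above the mean of all tested compounds plus 3 SD, cut at about 70% in these data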;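 note: higher means lower luciferase signal from less NR2E3 corepressor binding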
GalR3 antag conf: GalR3 (human) antagonism, confirmation. HEK293 GalR3 CNG cAMP biosensor, membrane potential fluorescence; galR3 fused to GalR1 carboxy tail; challenged with forskolin and galanin at EC90. actives 59% (n = 1,600). AID 652245. shares compounds with GalR3 antag. inhibition, % at 3 µM;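 active = inhibition above the primary screen's cutoff, the mean inhibition of all screened compounds plus 3 SD, cut at about 13% in these data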
HEK-CNG parental: parental cell agonism counter-screen for GalR3 antagonists | AID 652268 | actives 10% (n = 1,600) | HEK293-CNG parental cells, cAMP membrane potential fluorescence; normalised: DMSO wells 0%, forskolin wells 100% | shares compounds with GalR3 antag | activation, % at 3 µM; in the data active = activation above about 1.3%
Each line names hits and unclear results; the compound was inactive in the other large screens (follow-up assays come after a bar, where shown). Shown are actives, neighbours in structure and some others; about 1.8% of the full set was active somewhere.

CC[C@@]1(c2ccc(C)cc2)C(=O)N(C(=O)OC(C)C)N1C(=O)OC(C)C	none (no result: NR2E3 ag-1, PG9 Ab binder, GalR3 antag, NR2E3 ag-2)
O=C(NCc1ccccc1Cl)O[C@H]1CC[C@@]23CCCN2C(=O)CCC[C@H]3C1	none (no result: NR2E3 ag-1, PG9 Ab binder, GalR3 antag, NR2E3 ag-2)
CCC(NC(=O)c1ccccc1NC(=O)C(C)(C)C)C(=O)N1CCCC1 (stereo unspecified)	GalR3 antag 14.7 | GalR3 antag conf inactive | HEK-CNG parental inactive
CCOC(=O)c1sc(NC(=O)CSc2nc3c(cc2C#N)CCCCCC3)c(C#N)c1C	none
COc1ccc(N2CCN(Cc3nc4c(c(=O)[nH]c(=O)n4C)n3CC(C)=O)CC2)cc1	GalR3 antag 13.2 | GalR3 antag conf inactive | HEK-CNG parental inactive
O=S1(=O)c2c(cccc2N2CC[C@H](O)C2)OCCCN1C1CC1	none (no result: NR2E3 ag-1, PG9 Ab binder, GalR3 antag, NR2E3 ag-2)
CCCC[C@H](C(=O)N(C)c1ccccc1)[C@@H](O)c1ccc(C(C)=O)cc1	none (no result: NR2E3 ag-1, PG9 Ab binder, GalR3 antag, NR2E3 ag-2)
CC1CN(C)C(C)C/C1=N/Oc1ccccc1[N+](=O)[O-] (stereo unspecified)	GalR3 antag 13 | GalR3 antag conf inactive | HEK-CNG parental inactive
CCOC(=O)C(=CNc1ccc(S(N)(=O)=O)cc1)C(=O)OCC	GalR3 antag 12.6 | GalR3 antag conf 29.0 | HEK-CNG parental inactive
c1ccc(-c2noc(-c3ccncc3)n2)nc1	none
CCOC(=O)C[N+]1(C)CCN(C(C)=O)CC1	GalR3 antag 13 | GalR3 antag conf inactive | HEK-CNG parental inactive
CCOC(=O)[C@]12CCCCC/C=C\1N(CCc1ccc(Cl)cc1)C(=O)[C@H]2CC(=O)N1CCC(c2ccccc2)CC1	none (no result: NR2E3 ag-1, PG9 Ab binder, GalR3 antag, NR2E3 ag-2)
CS(=O)(=O)c1ccc(OC[C@@H](O)CN2CCC(C(O)(c3ccccc3)c3ccccc3)CC2)cc1	none (no result: NR2E3 ag-1, PG9 Ab binder, GalR3 antag, NR2E3 ag-2)
C#CCN1CC(N(C)CCOC(=O)c2ccc([N+](=O)[O-])cc2)CS1(=O)=O (stereo unspecified)	none (no result: NR2E3 ag-1, PG9 Ab binder, GalR3 antag, NR2E3 ag-2)
COc1ccc(C=C(C(=O)c2ccccc2)C(=O)c2ccccc2)cc1	none (no result: NR2E3 ag-1)
CN(C)c1ccc(NC(=O)NC2CCCCN(Cc3cccc(Cl)c3)C2=O)cc1 (stereo unspecified)	none (no result: NR2E3 ag-1, PG9 Ab binder, GalR3 antag, NR2E3 ag-2)
COc1ccc(Cl)cc1NC(=O)Nc1ccccc1SC	none (no result: GalR3 antag) | GalR3 antag conf inactive | HEK-CNG parental inactive
COc1ccc(C(=O)N[C@H]2CC[C@@]34CCCN3C(=O)CCC[C@H]4[C@H]2C)cc1	none (no result: NR2E3 ag-1, PG9 Ab binder, GalR3 antag, NR2E3 ag-2)
COC(=O)c1ccc(NC(=O)C(=O)c2cccn2C)cc1	none (no result: GalR3 antag) | GalR3 antag conf inactive | HEK-CNG parental inactive
CCOc1cc(C(C(=O)NCC2CCCO2)N(C(=O)Cn2nnc3ccccc32)c2ccccc2C(C)=O)ccc1O (stereo unspecified)	GalR3 antag 15 | GalR3 antag conf 14 | HEK-CNG parental inactive
O=C(Cn1c2ccccc2c2nc3n(c(=O)c21)CCS3)Nc1ccccc1	none
COc1cc2ccccc2c2c1CCCC2=O	none (no result: GalR3 antag) | GalR3 antag conf inactive | HEK-CNG parental inactive
O=S(=O)(c1ccc(Cl)cc1)N1CCN(S(=O)(=O)N2CCCCCC2)CC1	GalR3 antag 16.1 | GalR3 antag conf inactive | HEK-CNG parental inactive
Cc1ccc(Cn2cc(COC(=O)NCC(C)C)nn2)cc1	none (no result: NR2E3 ag-1, PG9 Ab binder, GalR3 antag, NR2E3 ag-2)
Cc1nc2sc(C#N)c(N)c2c2c1CCCC2	GalR3 antag 27 | GalR3 antag conf 34 | HEK-CNG parental inactive
CO/N=C(/C(=O)N[C@H]1C(=O)N2C(C(=O)O)=C(COC(N)=O)CSC12)c1ccco1 (stereo partly specified)	none (no result: NR2E3 ag-1, PG9 Ab binder, GalR3 antag, NR2E3 ag-2)
C#CCOCCOCCOCCNc1nc(N2CCN(C(=O)[C@H]([C@@H](C)CC)n3cc(CCC(=O)O)nn3)CC2)nc(N2CCN(C(=O)[C@H](CCCCN)n3cc(CCC(=O)O)nn3)CC2)n1	none (no result: NR2E3 ag-1, GalR3 antag) | GalR3 antag conf inactive | HEK-CNG parental inactive
CCOC(=O)C1=C(C)NC2=C(C(=O)CCC2)C1c1cn(Cc2ccc(Cl)cc2Cl)nc1-c1ccccc1 (stereo unspecified)	GalR3 antag 16 | GalR3 antag conf 13 | HEK-CNG parental 6.2
CN1C(=O)c2cc(NC(=O)Nc3ccccc3)ccc2OC[C@H]2O[C@@H](CC(=O)Nc3cc(F)ccc3F)CC[C@@H]21	none (no result: NR2E3 ag-1, PG9 Ab binder, GalR3 antag, NR2E3 ag-2)
O=C1[C@H](Cc2ccccc2)NCCCC[C@@H](c2ccc(Cl)cc2)N1Cc1ccccc1	none (no result: NR2E3 ag-1, GalR3 antag) | GalR3 antag conf inactive | HEK-CNG parental 2.3
COc1c(F)c(F)c(C(=O)Nc2ccc(-c3nc4ccccc4[nH]3)cc2)c(F)c1F	none
COc1ccccc1NC(=O)Cc1nc(CCl)cs1	GalR3 antag 14 | GalR3 antag conf inactive | HEK-CNG parental inactive
CC(=O)Nc1cccc(NC=C(C#N)C#N)c1	GalR3 antag 15 | GalR3 antag conf inactive | HEK-CNG parental inactive
COc1ccc(-n2c(Cc3cccs3)nnc2SCC(=O)Nc2ccc(OCc3ccccc3)cc2)cc1	none (no result: NR2E3 ag-1, PG9 Ab binder, GalR3 antag, NR2E3 ag-2)
Fc1ccc(CN2CCN(c3ncc(Cc4ccccc4)cn3)CC2)c(Cl)c1	GalR3 antag 82 (no result: NR2E3 ag-1, NR2E3 ag-2) | GalR3 antag conf 109 | HEK-CNG parental inactive
COc1cc(C2Nc3ccc4ncccc4c3C3=C2C(=O)CCC3)cc(OC)c1O (stereo unspecified)	GalR3 antag 13.2 | GalR3 antag conf inactive | HEK-CNG parental inactive
C/C=C/C(=O)N1CCc2cc(S(=O)(=O)N(C)Cc3ccco3)ccc21	none (no result: NR2E3 ag-1, PG9 Ab binder, GalR3 antag, NR2E3 ag-2)
O=C(COc1ccc2c(c1)oc(=O)c1ccccc12)NC(Cc1ccc(Cl)cc1)C(=O)O (stereo unspecified)	GalR3 antag 26 | GalR3 antag conf inactive | HEK-CNG parental inactive
Cc1ccc(N2C(=O)c3ccccc3NC2C(C)Cc2ccc3c(c2)OCO3)cc1 (stereo unspecified)	GalR3 antag 39.3 | GalR3 antag conf 48.4 | HEK-CNG parental inactive
CC1CCN(c2ncnc3ccccc23)CC1	GalR3 antag 73 | GalR3 antag conf inactive | HEK-CNG parental inactive
COc1ccc2[nH]c3c(=O)n(CCCCC(=O)NCCC(C)C)c(=S)[nH]c3c2c1	GalR3 antag 13 | GalR3 antag conf inactive | HEK-CNG parental inactive
Cc1ccc(-n2c(Cc3cccs3)nnc2SCC(=O)Nc2ccc(OCc3ccccc3)cc2)cc1	none (no result: NR2E3 ag-1, PG9 Ab binder, GalR3 antag, NR2E3 ag-2)
COc1cc(C2C(C(=O)c3ccco3)=C(O)C(=O)N2Cc2ccccc2)ccc1O (stereo unspecified)	none
Cc1cc(Cl)c(S(=O)(=O)N2CCN(c3ccc(F)cc3)CC2)cc1OCC(=O)NC1CCCCC1	GalR3 antag 97 | GalR3 antag conf 110 | HEK-CNG parental inactive
CC(C)CC1(C)NC(=O)N(CC(=O)Nc2cccc(S(=O)(=O)N(C)c3ccccc3)c2)C1=O (stereo unspecified)	GalR3 antag 14 | GalR3 antag conf 57 | HEK-CNG parental inactive
Cc1cc(C)nc(N2C(=O)CC(C(=O)O)NC2=NCCc2c[nH]c3ccccc23)n1 (stereo unspecified)	GalR3 antag 14.1 | GalR3 antag conf inactive | HEK-CNG parental inactive
